# From ChEMBL document CHEMBL4251647, “Synthesis, anticancer activity and mechanism of action of new thiazole derivatives” (Eur J Med Chem, 2018)
# What was measured:
# HT-29 [1] = assay: Cytotoxicity against human HT-29 cells assessed as inhibition of cell viability at 25 ug/ml after 72 hrs by MTT assay relative to control; format: functional; conditions: HT-29, 72 h
# Outline: (§1)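 Single-concentration MTT screen at 25 µg/mL for 72 h. Seeding was 3 x 10^5 cells/mL (HL-60, K562) or 1 x 10^5 cells/mL (adherent), with 24 h preincubation. MTT was added for the final 3 h, formazan dissolved in DMSO and absorbance read at 560 nm. Results are given as percent inhibition ± SD.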
# K562 [2] = assay: Cytotoxicity against human K562 cells assessed as inhibition of cell viability at 25 ug/ml after 72 hrs by MTT assay relative to control; format: functional; conditions: K562, 72 h; outline: as §1
# HEp-2 [3] = assay: Cytotoxicity against human Hep2 cells assessed as inhibition of cell viability at 25 ug/ml after 72 hrs by MTT assay relative to control; format: functional; conditions: HEp-2, 72 h; outline: as §1
# HL-60 [4] = assay: Cytotoxicity against human HL60 cells assessed as inhibition of cell viability at 25 ug/ml after 72 hrs by MTT assay relative to control; format: functional; conditions: HL-60, 72 h; outline: as §1
# NCI-H292 [5] = assay: Cytotoxicity against human NCI-H292 cells assessed as inhibition of cell viability at 25 ug/ml after 72 hrs by MTT assay relative to control; format: functional; conditions: NCI-H292, 72 h; outline: as §1
# PBMC = assay: Cytotoxicity against human PBMC cells assessed as inhibition of cell viability after 72 hrs by alamar blue assay; format: cell-based
# Outline: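 PBMC from healthy donors were grown in RPMI-1640 with 20% FBS and 2% phytohaemagglutinin, then plated at 10^6 cells/mL. After 24 h, compounds (0.048–25 µg/mL, in DMSO) were added for 72 h. Resazurin was added for the final 24 h and absorbance read at 570 and 595 nm as percent of control.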
# HEp-2 [6] = assay: Cytotoxicity against human Hep2 cells assessed as inhibition of cell viability after 72 hrs by MTT assay; format: functional, cell-based; conditions: HEp-2, 72 h
# Outline: (§2)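 MTT assay. Leukaemic lines were seeded at 3 x 10^5 cells/mL and adherent lines at 1 x 10^5 cells/mL, then preincubated 24 h. Compounds were added at 0.098–25.0 µg/mL for 72 h, with MTT for the last 3 h. Formazan was dissolved in DMSO and read at 560 nm. IC50 came from regression; triplicate, two independent experiments.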
# Erythrocyte = assay: Hemolytic activity in human erythrocytes after 1 hr by spectrophotometric method; format: ADME, cell-based
# Outline: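 Human erythrocytes as a 2% suspension in 0.85% NaCl with 10 mM CaCl2 were exposed to 0.78–250 µg/mL for 1 h at room temperature. After centrifugation, released haemoglobin in the supernatant was read at 540 nm. Triton X-100 (1%) served as positive control; EC50 is the concentration giving 50% haemolysis.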
# K562 [7] = assay: Cytotoxicity against human K562 cells assessed as inhibition of cell viability after 72 hrs by MTT assay; format: functional, cell-based; conditions: K562, 72 h; outline: as §2
# HT-29 [8] = assay: Cytotoxicity against human HT-29 cells assessed as inhibition of cell viability after 72 hrs by MTT assay; format: functional, cell-based; conditions: HT-29, 72 h; outline: as §2
# NCI-H292 [9] = assay: Cytotoxicity against human NCI-H292 cells assessed as inhibition of cell viability after 72 hrs by MTT assay; format: functional, cell-based; conditions: NCI-H292, 72 h; outline: as §2
# HL-60 [10] = assay: Cytotoxicity against human HL60 cells assessed as inhibition of cell viability after 72 hrs by MTT assay; format: functional, cell-based; conditions: HL-60, 72 h; outline: as §2
# K562 [11] = assay: Cytotoxicity against human K562 cells assessed as inhibition of cell viability after 24 hrs by MTT assay; format: functional, cell-based; conditions: K562, 24 h
# Outline: (§3)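 K562 cells (3 x 10^5 cells/mL, RPMI-1640 with 10% FBS) were treated with serial dilutions for 24 or 48 h. Viability was read by MTT (absorbance at 560 nm after DMSO solubilisation), and IC50 was obtained by regression.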
# K562 [12] = assay: Cytotoxicity against human K562 cells assessed as inhibition of cell viability after 48 hrs by MTT assay; format: functional, cell-based; conditions: K562, 48 h; outline: as §3
# [13] = Selectivity index, ratio of IC50 for human PBMC to IC50 for human K562 cells; format: toxicity; conditions: human PBMC and human K562 cells, read-out: Ratio IC50
# Outline: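 Ratio of IC50 in PBMC (Alamar blue, 72 h) to IC50 in K562 cells (MTT, 72 h), calculated as SI = IC50(PBMC)/IC50(K562).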
# K562 [14] = assay: Cytotoxicity against human K562 cells assessed as inhibition of cell viability by MTT assay; format: functional, cell-based; conditions: TDE = time-dependent effect
# K562 [15] = assay: Induction of DNA damage in human K562 cells at 0.5 uM after 48 hrs by propidium iodide staining based flow cytometry (reference value: 3.62 +/- 0.37%); format: functional
# K562 [16] = assay: Cell cycle arrest in human K562 cells assessed as accumulation at G2/M-phase at 0.2 uM after 48 hrs by flow cytometry (reference value: 35.97 +/- 1.94%); format: functional
# Outline: (§4)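 K562 cells seeded at 3 x 10^5 cells/mL in RPMI-1640 and exposed 48 h at 37 °C, 5% CO2. Cells were stained with propidium iodide (Guava cell cycle kit) and 5,000 events acquired by flow cytometry. Vehicle control was 0.1% DMSO. Two independent experiments, each in triplicate.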
# K562 [17] = assay: Cell cycle arrest in human K562 cells assessed as accumulation at S-phase at 0.2 uM after 48 hrs by flow cytometry (reference value: 17.39 +/- 0.84%); format: functional; outline: as §4
# K562 [18] = assay: Induction of mitochondrial membrane potential depolarization in human K562 cells at 0.5 uM after 48 hrs by Rho-123 staining based flow cytometry (reference value: 12.24 +/- 0.61%); format: functional
# K562 [19] = assay: Cell cycle arrest in human K562 cells assessed as accumulation at G1-phase at 0.2 uM after 48 hrs by flow cytometry (reference value: 45.54 +/- 1.34%); format: functional; outline: as §4
Compound,inhibition at 25 µg/mL (HT-29 [1]),inhibition at 25 µg/mL (K562 [2]),inhibition at 25 µg/mL (HEp-2 [3]),inhibition at 25 µg/mL (HL-60 [4]),inhibition at 25 µg/mL (NCI-H292 [5]),IC50 (PBMC),IC50 (HEp-2 [6]),EC50 (Erythrocyte),IC50 (K562 [7]),IC50 (HT-29 [8]),IC50 (NCI-H292 [9]),IC50 (HL-60 [10]),also measured
FC(F)(F)c1ccc(/C=N/Nc2nc(-c3ccc(Br)cc3)cs2)cc1,67.4%,25%,17.1%,46.7%,64.2%,,,,,,,,
COc1ccc(-c2cs/c(=N/N=C/c3ccc(C(F)(F)F)cc3)n2-c2ccccc2)cc1,58.5%,59.2%,81.8%,36.7%,66.3%,,,,,,,,
COc1ccc(-c2csc(N/N=C/c3ccc(C(F)(F)F)cc3)n2)cc1,76.2%,61.5%,78.2%,89.1%,68.5%,130 µM,11.3 µM,> 250 µg/mL,> 66.2 µM,22.7 µM,> 66.2 µM,3.67 µM,
COc1ccc(-c2cs/c(=N/N=C/c3ccc(C(F)(F)F)cc3)n2C)cc1,62.5%,50.4%,53.7%,67.8%,68.3%,,,,,,,,
Cc1ccc(-c2csc(N/N=C/c3ccc(C(F)(F)F)cc3)n2)cc1,42.7%,20.9%,59.9%,45.2%,62.3%,,,,,,,,
N=C(S)N/N=C/c1ccc(C(F)(F)F)cc1,85.4%,87.2%,91.8%,95.3%,89.5%,80.2 µM,6.27 µM,> 250 µg/mL,6.42 µM,9.02 µM,10.8 µM,12.7 µM,IC50 (K562 [11]): > 101 µM; IC50 (K562 [12]): 34 µM; selectivity ratio [13]: 12.5; Activity (K562 [14]): Tde
FC(F)(F)c1ccc(/C=N/Nc2nc(-c3ccc(Cl)cc3)cs2)cc1,40.1%,50.5%,33%,61.4%,67.7%,,,,,,,,
O=[N+]([O-])c1cccc(-c2csc(N/N=C/c3ccc(C(F)(F)F)cc3)n2)c1,79.4%,75.5%,84.3%,77.4%,75.1%,151 µM,34.2 µM,> 250 µg/mL,10.2 µM,23.9 µM,22.8 µM,29.3 µM,
FC(F)(F)c1ccc(/C=N/Nc2nc(-c3ccc(Cl)c(Cl)c3)cs2)cc1,84%,47.8%,83.5%,96.4%,98.2%,65.6 µM,10.4 µM,> 250 µg/mL,> 60.1 µM,12.2 µM,6.57 µM,4.23 µM,
Cc1sc(N/N=C/c2ccc(C(F)(F)F)cc2)nc1-c1ccccc1,46.2%,25%,29.5%,30.9%,60.9%,,,,,,,,
FC(F)(F)c1ccc(/C=N/Nc2nc(-c3cccc4ccccc34)cs2)cc1,45.8%,44.9%,28.5%,39.1%,35.7%,,,,,,,,
O=[N+]([O-])c1ccc(-c2csc(N/N=C/c3ccc(C(F)(F)F)cc3)n2)cc1,59.3%,87.2%,90%,80.2%,96.3%,53.2 µM,27.3 µM,> 250 µg/mL,16.9 µM,> 63.6 µM,7.41 µM,11.5 µM,
FC(F)(F)c1ccc(/C=N/Nc2nc(-c3ccccc3)cs2)cc1,,,34.7%,40.6%,49.8%,,,,,,,,
Fc1ccc(-c2cs/c(=N/N=C/c3ccc(C(F)(F)F)cc3)n2-c2ccccc2)cc1,74.6%,59.1%,22%,26.2%,41.8%,,,,,,,,
Cn1c(-c2ccc(Cl)cc2Cl)cs/c1=N/N=C/c1ccc(C(F)(F)F)cc1,52.7%,69.7%,33.5%,43.5%,35.7%,,,,,,,,
CNC(=S)N/N=C/c1ccc(C(F)(F)F)cc1,88.7%,82.6%,88.1%,94.6%,93.3%,93.3 µM,12.6 µM,> 250 µg/mL,13.2 µM,5.06 µM,20.8 µM,17.2 µM,
FC(F)(F)c1ccc(/C=N/N=c2/scc(-c3ccc(Cl)cc3)n2-c2ccccc2)cc1,82.2%,59%,58.7%,28.4%,87.8%,,,,,,,,
Cn1c(-c2ccc([N+](=O)[O-])cc2)cs/c1=N/N=C/c1ccc(C(F)(F)F)cc1,75.1%,59.8%,84.8%,83.2%,44.1%,140 µM,26.4 µM,> 250 µg/mL,> 61.4 µM,47.8 µM,> 61.4 µM,11.8 µM,
Fc1ccc(-c2csc(N/N=C/c3ccc(C(F)(F)F)cc3)n2)cc1,70.1%,61.6%,62.6%,58.1%,78.8%,,,,,,,,
FC(F)(F)c1ccc(/C=N/N=c2/scc(-c3ccc(Cl)cc3Cl)n2-c2ccccc2)cc1,,,,14.4%,38.5%,,,,,,,,
COc1cccc2c1C(=O)c1c(O)c3c(c(O)c1C2=O)C[C@@](O)(C(=O)CO)C[C@@H]3O[C@H]1C[C@H](N)[C@H](O)[C@H](C)O1 [DOXORUBICIN],,,,,,0.38 µM,1.21 µM,,1.38 µM,0.69 µM,0.19 µM,0.19 µM,Activity (K562 [15]): 19.69%; Activity (K562 [16]): 81.29%; Activity (K562 [17]): 10.67%; Activity (K562 [18]): 23.6%; Activity (K562 [19]): 9.53%
FC(F)(F)c1ccc(/C=N/NC(=S)Nc2ccccc2)cc1,74.7%,71.2%,63.6%,37.7%,58.4%,,,,,,,,
